In brackets after ≈: the same amount, converted by molar mass.
Legend:
[1] = target: Casein kinase I isoform alpha (Homo sapiens) (UniProt P48729); assay: Inhibition of recombinant human N-terminal GST/HIS6-tagged CK1alpha (M1 to F365 residues) expressed in Sf9 insect cells at 1 uM using casein as substrate by fliter binding assay relative to control
Method in brief: (§1)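 Kinase panel of 24 enzymes, each tested at 1 µM; percent inhibition reported as the average of two independent data points.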

[2] = target: PI3-kinase p110-alpha/p85-alpha (Homo sapiens, UniProt P42336); assay: Inhibition of full-length human P110alpha (1 to 1068 residues)/N-terminal GST-fused p85alpha (1 to 724 residues) expressed in baculovirus expression system by ADP Hunter assay; conditions: read-out: Ki(app)
[3] = target: Voltage-gated inwardly rectifying potassium channel KCNH2 (Homo sapiens, UniProt Q12809); assay: Inhibition of human ERG by Tracer Red dye based fluorescence polarization assay
Method in brief: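 hERG binding measured with Predictor hERG kit per kit instructions, read by fluorescence polarization.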

CYP2D6 = CYP2D6 (Homo sapiens, UniProt P10635); assay: Inhibition of CYP2D6 (unknown origin) at 10 uM relative to control; type: ADME
Chain of CYP2D6 (P10635 whole entry): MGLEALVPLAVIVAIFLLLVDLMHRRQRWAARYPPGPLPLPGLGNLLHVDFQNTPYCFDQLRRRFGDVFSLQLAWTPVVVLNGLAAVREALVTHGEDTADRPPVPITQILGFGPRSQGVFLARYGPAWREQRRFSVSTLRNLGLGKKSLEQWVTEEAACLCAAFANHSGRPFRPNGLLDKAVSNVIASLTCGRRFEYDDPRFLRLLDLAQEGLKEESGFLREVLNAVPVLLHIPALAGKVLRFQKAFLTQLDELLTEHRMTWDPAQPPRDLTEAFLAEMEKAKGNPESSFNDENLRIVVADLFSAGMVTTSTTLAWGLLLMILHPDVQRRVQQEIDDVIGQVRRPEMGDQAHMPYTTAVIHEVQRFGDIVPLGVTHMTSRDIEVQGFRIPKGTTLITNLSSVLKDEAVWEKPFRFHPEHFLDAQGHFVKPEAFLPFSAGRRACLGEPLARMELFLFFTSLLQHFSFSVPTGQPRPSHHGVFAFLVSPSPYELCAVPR
Method in brief: (§2)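 CYP1A2, 2C9, 2C19, 2D6 and 3A4 inhibition measured at 10 µM test compound in duplicate; percent inhibition reported.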

[4] = Kinetic solubility of the compound in phosphate buffered saline at pH 7.4 at 1 to 2 mg measured after 24 hrs by HPLC analysis; type: physicochemical; conditions: read-out: Kinetic_solubility
Method in brief: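 Solid compound (1–2 mg) in 1 mL PBS, pH 7.4, inverted in test tubes for 24 h. Samples centrifuged, supernatant analysed by HPLC with diode-array detection, with peak area compared to a standard of known concentration. LC-MS/MS used when UV signal was too low or the chromophore poor. Reported in µM.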

[5] = target: Serine/threonine-protein kinase Chk2 (Homo sapiens) (UniProt O96017); assay: Inhibition of CHK2 (unknown origin) at 1 uM relative to control; method in brief: as §1
Chain of Serine/threonine-protein kinase Chk2 (Homo sapiens) (O96017 whole entry): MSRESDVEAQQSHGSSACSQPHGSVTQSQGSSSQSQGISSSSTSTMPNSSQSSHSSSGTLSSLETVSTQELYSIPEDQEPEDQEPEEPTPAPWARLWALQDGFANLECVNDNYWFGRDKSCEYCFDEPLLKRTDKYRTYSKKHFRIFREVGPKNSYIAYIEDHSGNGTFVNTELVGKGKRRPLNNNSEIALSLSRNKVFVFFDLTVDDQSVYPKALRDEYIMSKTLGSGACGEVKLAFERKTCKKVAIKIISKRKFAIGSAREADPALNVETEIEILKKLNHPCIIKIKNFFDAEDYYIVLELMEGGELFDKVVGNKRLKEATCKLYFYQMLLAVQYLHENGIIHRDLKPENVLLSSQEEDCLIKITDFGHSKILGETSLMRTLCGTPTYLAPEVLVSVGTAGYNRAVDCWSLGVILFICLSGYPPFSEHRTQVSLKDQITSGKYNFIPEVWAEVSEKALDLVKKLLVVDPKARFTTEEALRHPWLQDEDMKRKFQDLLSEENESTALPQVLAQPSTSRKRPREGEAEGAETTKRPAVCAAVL

CYP1A2 = target: T1, CYP1A2 (Homo sapiens, UniProt P05177); assay: Inhibition of CYP1A2 (unknown origin) at 10 uM relative to control; type: ADME; method in brief: as §2
T1 sequence (P05177 whole entry): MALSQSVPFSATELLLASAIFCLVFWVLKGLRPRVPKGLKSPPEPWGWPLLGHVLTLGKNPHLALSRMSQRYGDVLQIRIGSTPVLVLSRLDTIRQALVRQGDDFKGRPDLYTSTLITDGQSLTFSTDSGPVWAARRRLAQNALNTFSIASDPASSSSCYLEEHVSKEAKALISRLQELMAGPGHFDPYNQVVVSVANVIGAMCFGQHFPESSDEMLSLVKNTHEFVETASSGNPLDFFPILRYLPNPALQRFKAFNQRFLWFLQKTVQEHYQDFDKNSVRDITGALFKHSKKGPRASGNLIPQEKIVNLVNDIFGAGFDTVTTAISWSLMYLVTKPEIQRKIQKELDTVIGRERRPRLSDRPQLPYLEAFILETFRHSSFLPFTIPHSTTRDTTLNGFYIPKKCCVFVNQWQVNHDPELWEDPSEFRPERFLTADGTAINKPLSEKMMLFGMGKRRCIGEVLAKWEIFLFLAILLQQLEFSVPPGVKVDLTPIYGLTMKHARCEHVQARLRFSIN

[6] = target: Proto-oncogene tyrosine-protein kinase Src (Homo sapiens) (UniProt P12931); assay: Inhibition of human SRC at 1 uM using poly(Glu,Tyr)4:1 as substrate by filter binding method relative to control; method in brief: as §1
Chain of Proto-oncogene tyrosine-protein kinase Src (Homo sapiens) (P12931 2-536 limits assumed): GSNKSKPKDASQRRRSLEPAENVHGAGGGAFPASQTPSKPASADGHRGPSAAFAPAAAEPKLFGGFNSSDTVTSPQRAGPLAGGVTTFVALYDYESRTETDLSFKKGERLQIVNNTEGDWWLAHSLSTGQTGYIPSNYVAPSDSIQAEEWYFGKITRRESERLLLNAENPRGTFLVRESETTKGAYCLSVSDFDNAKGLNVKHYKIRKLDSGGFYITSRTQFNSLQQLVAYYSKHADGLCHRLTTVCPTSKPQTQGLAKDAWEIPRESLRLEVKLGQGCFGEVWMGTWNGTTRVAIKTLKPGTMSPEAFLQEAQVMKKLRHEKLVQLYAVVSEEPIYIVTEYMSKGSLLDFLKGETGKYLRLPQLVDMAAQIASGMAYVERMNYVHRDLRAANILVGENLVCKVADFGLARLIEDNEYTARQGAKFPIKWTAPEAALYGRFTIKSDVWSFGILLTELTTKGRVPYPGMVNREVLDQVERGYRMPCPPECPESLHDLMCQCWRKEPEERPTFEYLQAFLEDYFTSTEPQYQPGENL

[7] = target: Epidermal growth factor receptor (Homo sapiens) (UniProt P00533); assay: Inhibition of recombinant human N-terminal GST/His6-tagged EGFR (H672 to A1210 residues) expressed in Sf9 insect cells at 1 uM using TRK-C-derived peptide as substrate by filter binding method relative to control; method in brief: as §1
[8] = target: Platelet-derived growth factor receptor alpha (Homo sapiens) (UniProt P16234); assay: Inhibition of recombinant human N-terminal GST/His6-tagged PDGFRalpha (Q551 to L1089 residues) expressed in Sf9 insect cells at 1 uM using TRK-C-derived peptide as substrate by filter binding method relative to control
Chain of Platelet-derived growth factor receptor alpha (Homo sapiens) (P16234 whole entry, the tested form may be a part): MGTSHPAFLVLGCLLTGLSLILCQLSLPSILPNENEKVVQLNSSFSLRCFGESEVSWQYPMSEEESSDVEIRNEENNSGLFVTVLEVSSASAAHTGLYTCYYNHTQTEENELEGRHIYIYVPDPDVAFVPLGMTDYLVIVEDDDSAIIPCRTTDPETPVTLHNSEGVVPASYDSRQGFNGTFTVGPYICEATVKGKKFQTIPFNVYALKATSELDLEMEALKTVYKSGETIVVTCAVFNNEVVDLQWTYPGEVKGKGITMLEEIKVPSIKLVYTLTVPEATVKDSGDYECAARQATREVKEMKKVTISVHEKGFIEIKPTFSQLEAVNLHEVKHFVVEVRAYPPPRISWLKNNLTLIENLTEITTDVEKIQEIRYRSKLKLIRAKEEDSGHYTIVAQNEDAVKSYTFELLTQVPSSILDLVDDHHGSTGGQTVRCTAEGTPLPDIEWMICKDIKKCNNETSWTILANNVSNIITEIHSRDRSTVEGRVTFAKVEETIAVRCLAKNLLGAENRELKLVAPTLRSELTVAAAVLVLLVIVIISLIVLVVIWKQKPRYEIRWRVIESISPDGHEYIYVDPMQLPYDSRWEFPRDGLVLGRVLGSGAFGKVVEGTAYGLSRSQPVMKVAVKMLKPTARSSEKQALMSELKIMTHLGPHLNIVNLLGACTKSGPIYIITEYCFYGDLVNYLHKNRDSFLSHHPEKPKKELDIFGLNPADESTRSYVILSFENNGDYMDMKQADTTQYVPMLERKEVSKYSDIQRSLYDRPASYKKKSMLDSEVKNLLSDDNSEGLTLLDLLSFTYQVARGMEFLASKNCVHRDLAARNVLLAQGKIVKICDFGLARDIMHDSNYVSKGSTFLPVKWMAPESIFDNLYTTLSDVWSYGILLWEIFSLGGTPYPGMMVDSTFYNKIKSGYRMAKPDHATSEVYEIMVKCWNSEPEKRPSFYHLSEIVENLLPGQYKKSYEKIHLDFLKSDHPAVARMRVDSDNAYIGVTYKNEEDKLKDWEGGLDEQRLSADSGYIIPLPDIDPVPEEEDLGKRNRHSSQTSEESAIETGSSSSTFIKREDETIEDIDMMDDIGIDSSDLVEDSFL
Method in brief: (§3)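 Single-point screen at 1 µM in a 24-kinase panel run externally; each value is the average of two independent data points. The detailed assay conditions are given only on the provider's site.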

[9] = target: Hepatocyte growth factor receptor (Homo sapiens) (UniProt P08581); assay: Inhibition of recombinant human N-terminal GST/His6-tagged MET (K956 to S1390 residues) expressed in Sf9 insect cells at 1 uM using TRK-C-derived peptide as substrate by filter binding method relative to control; method in brief: as §3
Chain of Hepatocyte growth factor receptor (Homo sapiens) (P08581 whole entry, the tested form may be a part): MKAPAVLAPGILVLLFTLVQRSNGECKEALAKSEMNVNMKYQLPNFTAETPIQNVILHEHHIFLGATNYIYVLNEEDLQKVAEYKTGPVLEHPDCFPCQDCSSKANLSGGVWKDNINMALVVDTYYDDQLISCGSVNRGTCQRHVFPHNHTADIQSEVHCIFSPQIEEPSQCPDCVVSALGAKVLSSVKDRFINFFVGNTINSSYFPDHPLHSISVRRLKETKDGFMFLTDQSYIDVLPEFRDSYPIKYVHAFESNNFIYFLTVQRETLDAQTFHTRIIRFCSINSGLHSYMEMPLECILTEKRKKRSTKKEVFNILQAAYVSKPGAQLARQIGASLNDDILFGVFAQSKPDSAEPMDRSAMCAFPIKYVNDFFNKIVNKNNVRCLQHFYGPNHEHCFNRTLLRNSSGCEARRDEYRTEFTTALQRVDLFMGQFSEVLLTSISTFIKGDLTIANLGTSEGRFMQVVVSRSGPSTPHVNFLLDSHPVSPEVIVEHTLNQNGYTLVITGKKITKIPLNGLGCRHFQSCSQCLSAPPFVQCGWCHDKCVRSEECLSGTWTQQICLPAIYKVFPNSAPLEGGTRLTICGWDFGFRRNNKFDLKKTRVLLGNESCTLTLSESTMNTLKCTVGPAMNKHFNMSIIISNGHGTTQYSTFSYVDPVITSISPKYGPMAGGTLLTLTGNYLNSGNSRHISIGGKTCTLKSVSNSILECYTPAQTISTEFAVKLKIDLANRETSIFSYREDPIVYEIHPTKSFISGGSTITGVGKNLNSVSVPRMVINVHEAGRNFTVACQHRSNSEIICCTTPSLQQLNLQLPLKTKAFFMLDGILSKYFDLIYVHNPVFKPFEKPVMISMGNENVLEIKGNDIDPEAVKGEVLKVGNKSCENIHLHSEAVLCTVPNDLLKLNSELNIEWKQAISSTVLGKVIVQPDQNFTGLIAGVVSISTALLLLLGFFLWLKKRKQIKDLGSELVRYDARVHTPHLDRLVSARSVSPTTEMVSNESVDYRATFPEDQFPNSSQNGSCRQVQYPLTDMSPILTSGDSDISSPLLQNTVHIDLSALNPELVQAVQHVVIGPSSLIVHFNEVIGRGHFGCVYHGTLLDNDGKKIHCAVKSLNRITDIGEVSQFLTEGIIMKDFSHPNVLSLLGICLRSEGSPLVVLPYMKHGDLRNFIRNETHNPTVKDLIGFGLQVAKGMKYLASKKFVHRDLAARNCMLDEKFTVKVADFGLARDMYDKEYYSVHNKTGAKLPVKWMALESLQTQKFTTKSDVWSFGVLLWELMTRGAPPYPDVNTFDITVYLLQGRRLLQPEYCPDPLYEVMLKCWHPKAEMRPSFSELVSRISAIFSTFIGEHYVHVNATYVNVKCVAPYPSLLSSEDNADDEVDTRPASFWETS

CYP2C19 = CYP2C19 (Homo sapiens, UniProt P33261); assay: Inhibition of CYP2C19 (unknown origin) at 10 uM relative to control; type: ADME; method in brief: as §2
CYP2C9 = CYP2C9 (Homo sapiens, UniProt P11712); assay: Inhibition of CYP2C9 (unknown origin) at 10 uM relative to control; type: ADME; method in brief: as §2
[10] = target: Mast/stem cell growth factor receptor Kit (Homo sapiens) (UniProt P10721); assay: Inhibition of recombinant human N-terminal GST/His6-tagged KIT (T544 to V976 residues) expressed in Sf9 insect cells at 1 uM using TRK-C-derived peptide as substrate by filter binding method relative to control; method in brief: as §1
[11] = target: Dual specificity mitogen-activated protein kinase kinase 1 (Homo sapiens) (UniProt Q02750); assay: Inhibition of wild-type human MEK1 (M1 to V393 residues) expressed in Sf9 insect cells at 1 uM using ERK2-K54R as substrate by filter binding method relative to control; method in brief: as §3
Chain of Dual specificity mitogen-activated protein kinase kinase 1 (Homo sapiens) (Q02750 whole entry, the tested form may be a part): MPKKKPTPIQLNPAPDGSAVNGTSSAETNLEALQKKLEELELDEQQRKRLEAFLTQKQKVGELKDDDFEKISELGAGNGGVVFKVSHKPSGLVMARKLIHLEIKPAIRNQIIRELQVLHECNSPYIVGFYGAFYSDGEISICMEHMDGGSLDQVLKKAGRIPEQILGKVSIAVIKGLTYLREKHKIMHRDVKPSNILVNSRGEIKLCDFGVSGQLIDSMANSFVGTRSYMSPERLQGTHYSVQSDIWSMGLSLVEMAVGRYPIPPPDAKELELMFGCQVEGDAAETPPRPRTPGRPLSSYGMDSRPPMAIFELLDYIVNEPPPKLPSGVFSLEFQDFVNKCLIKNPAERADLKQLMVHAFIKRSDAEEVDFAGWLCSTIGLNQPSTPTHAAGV

[12] = target: Insulin receptor (Homo sapiens) (UniProt P06213); assay: Inhibition of recombinant human N-terminal GST-tagged INSR (G989 to S1382 residues) expressed in baculovirus infected Sf9 cells at 1 uM using Poly(Ala,Glu,Lys,Tyr)6:2:5:1 as substrate by filter binding method relative to control; method in brief: as §1
[13] = Stability in human liver microsomes assessed as parent compound remaining at 0.5 uM after 30 mins by LC-MS/MS analysis; type: ADME, microsome; conditions: read-out: Stability
Method in brief: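 Single time-point stability assay: 0.5 µM compound, 0.5 mg/ml human or mouse liver microsomes in 0.1 M potassium phosphate pH 7.4, with NADPH-regenerating system, 30 min at 37 °C with shaking. Reaction quenched with acetonitrile/0.1% formic acid and centrifuged; supernatant analysed by LC-MS/MS. Reported as percent remaining; duplicates.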

[14] = target: Focal adhesion kinase 1 (Homo sapiens) (UniProt Q05397); assay: Inhibition of human FAK at 1 uM relative to control; method in brief: as §1
[15] = target: RAC-beta serine/threonine-protein kinase (Homo sapiens) (UniProt P31751); assay: Inhibition of human AKT2 at 1 uM by filter binding assay relative to control; method in brief: as §1
[16] = target: Phosphatidylinositol 4,5-bisphosphate 3-kinase catalytic subunit gamma isoform (Homo sapiens, UniProt P48736); assay: Inhibition of recombinant full-length human N-terminal His6-tagged p110gamma expressed in baculovirus infected Sf21 insect cells using PIP2 as substrate by HTRF assay; conditions: read-out: Ki(app)
PI3K p110 beta/p85 alpha = PI3K p110 beta/p85 alpha (Homo sapiens, UniProt P42338); assay: Inhibition of p110beta/85alpha (unknown origin) using PIP2 as substrate by HTRF assay; type: protein-complex assay; conditions: read-out: Ki(app)

Chain of Casein kinase I isoform alpha (Homo sapiens) (P48729 2-337 limits assumed): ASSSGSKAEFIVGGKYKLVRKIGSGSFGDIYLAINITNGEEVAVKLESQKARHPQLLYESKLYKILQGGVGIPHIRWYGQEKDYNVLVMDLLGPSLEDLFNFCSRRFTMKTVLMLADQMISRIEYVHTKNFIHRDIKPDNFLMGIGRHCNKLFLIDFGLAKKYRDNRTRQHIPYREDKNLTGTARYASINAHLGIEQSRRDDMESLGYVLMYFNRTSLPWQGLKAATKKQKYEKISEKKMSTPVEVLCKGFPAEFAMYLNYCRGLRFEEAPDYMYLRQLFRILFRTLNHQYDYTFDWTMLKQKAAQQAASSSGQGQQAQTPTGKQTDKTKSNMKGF

Row | SMILES | inhibition [1] | Ki [2] | IC50 [3] | inhibition at 10 µM (CYP2D6) | solubility kinetic at 24 h [4] | inhibition [5] | inhibition at 10 µM (CYP1A2) | inhibition [6] | inhibition [7] | inhibition [8] | inhibition [9] | inhibition at 10 µM (CYP2C19) | inhibition at 10 µM (CYP2C9) | inhibition [10] | inhibition [11] | inhibition [12] | remaining at 0.5 h, 0.5 µM [13] | inhibition [14] | inhibition [15] | Ki [16] | further results
1 | CS(=O)(=O)N1CCN(Cc2nc3c(N4CCOCC4)nc(-c4cnc(N)nc4)cn3n2)CC1 | < 25% | 1 nM | > 30000 nM | < 25% | 100 µM (≈ 47.5 µg/mL) | < 25% | < 25% | < 25% | < 25% | < 25% | < 25% | < 25% | < 25% | < 25% | < 25% | < 25% | 99% | < 25% | < 25% |  | 
2 | CS(=O)(=O)N1CCN(Cc2cn3nc(-c4cnc(N)nc4)nc(N4CCOCC4)c3n2)CC1 | < 25% | 1.52 nM | > 30000 nM | < 25% | 10 µM (≈ 4.75 µg/mL) | < 25% | < 25% | < 25% | < 25% | < 25% | < 25% | < 25% | < 25% | < 25% | < 25% | < 25% | 95% | < 25% | < 25% | 40.6 nM | Ki (PI3K p110 beta/p85 alpha): 388 nM
3 | CS(=O)(=O)N1CCN(Cc2cc3c(N4CCOCC4)nc(-c4cnc(N)nc4)cn3n2)CC1 | < 25% | 0.99 nM | > 30000 nM | < 25% | 10 µM (≈ 4.74 µg/mL) | < 25% | < 25% | < 25% | < 25% | < 25% | < 25% | < 25% | < 25% | < 25% | < 25% | < 25% | 97% | < 25% | < 25% | 49.1 nM | Ki (PI3K p110 beta/p85 alpha): 49.2 nM
4 | CS(=O)(=O)N1CCN(Cc2nc3c(N4CCOCC4)nc(-c4cnc(N)nc4)c(Cl)n3n2)CC1 | < 25% | 5.5 nM | > 30000 nM | < 25% | 100 µM (≈ 50.9 µg/mL) | < 25% | < 25% | < 25% | < 25% | < 25% | < 25% | < 25% | < 25% | < 25% | < 25% | < 25% | 97% | < 25% | < 25% | 42.4 nM | Ki (PI3K p110 beta/p85 alpha): 285 nM
